Compounds with a hit are over-represented: about 2.9% of the library has one in this group of screens.
S100A4 inh HTS = S100A4-myosin IIA interaction inhibition. P26447. S100A4/TAMRA-MyoIIA peptide fluorescence polarization. inhibition, % at 10.7 µM. hit rate 0.14% among 360,000;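 active means mean inhibition of at least 70% across replicates, with every replicate also reaching that level; inconclusive means mean inhibition reaches 70% but some replicates fall short; inactive means mean inhibition below 70%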
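Compound dosing: one dose per compound; test system: human S100A4 monomer with TAMRA-labelled myosin IIA peptide; probe or stimulus: TAMRA-labelled myosin IIA heavy-chain peptide probe, 5 nM; medium: HEPES buffer with Ca2+, pH 7.2; schedule: 5 min incubation before reading; benchmarks: neutral control DMSO, positive control TFP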
CAL PDZ FP-1 = human CAL PDZ-peptide interaction inhibition; Q9HD26; hit rate 0.02% among 330,000; AID 504414; purified CAL PDZ, TMR-peptide fluorescence polarization, 1 h; inhibition, % at 20 µM;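 active means highest replicate inhibition of at least 40%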;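 further: plate controls were DMSO neutral control wells for no effect and unlabeled competitor peptide control wells for full effect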
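System: purified tagged CAL PDZ domain construct (CerCALP). Schedule: 1 h incubation at room temperature before polarization reading. Medium: 25 mM sodium phosphate pH 7.4, 150 mM NaCl, TCEP, IgG, Thesit. Read-out: percent inhibition from loss of millipolarization. Measured by: FP readout, S and P plane fluorescence. Probe or stimulus: fluorescent TMR peptide probe.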
DENV2 CPE = inhibitors of DENV2 cytopathic effect | DENV2-infected cells, cytopathic effect rescue, plate reader | CPE inhibition, % at 9.99 µM | hit rate 1.7% among 350,000; in the data active means CPE inhibition above about 20%, passing the limit was not always enough; inconclusive means no clear call, values can overlap the other calls; tested in BHK-21 cells;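 further: 0% = median of neutral control wells and 100% = median of positive control wells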
SIRT5 inh = blocks human SIRT5 desuccinylation of peptide; Q9NXA8; hit rate 1.1% among 330,000; AID 652115; Purified SirT5, succinyl-peptide AMC, trypsin-coupled fluorescence; inhibition, % at 15 µM; in the data active means inhibition above about 15%; inconclusive means no clear call, values can overlap the other calls
ERAP1 inh = ERAP1 (human) enzyme inhibition. hit rate 0.15% among 340,000. recombinant ERAP1, Leu-AMC fluorescence, 60 min. inhibition, % at 10.7 µM. AID 652197;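 active means mean replicate inhibition of at least 30%, or all replicates individually reaching that 30% level; inactive means mean below 30% and not every replicate reaching it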;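 further: 0% = neutral control wells and 100% = L-leucinethiol positive control wells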
Target sequence (Q9NZ08 whole entry, looked up): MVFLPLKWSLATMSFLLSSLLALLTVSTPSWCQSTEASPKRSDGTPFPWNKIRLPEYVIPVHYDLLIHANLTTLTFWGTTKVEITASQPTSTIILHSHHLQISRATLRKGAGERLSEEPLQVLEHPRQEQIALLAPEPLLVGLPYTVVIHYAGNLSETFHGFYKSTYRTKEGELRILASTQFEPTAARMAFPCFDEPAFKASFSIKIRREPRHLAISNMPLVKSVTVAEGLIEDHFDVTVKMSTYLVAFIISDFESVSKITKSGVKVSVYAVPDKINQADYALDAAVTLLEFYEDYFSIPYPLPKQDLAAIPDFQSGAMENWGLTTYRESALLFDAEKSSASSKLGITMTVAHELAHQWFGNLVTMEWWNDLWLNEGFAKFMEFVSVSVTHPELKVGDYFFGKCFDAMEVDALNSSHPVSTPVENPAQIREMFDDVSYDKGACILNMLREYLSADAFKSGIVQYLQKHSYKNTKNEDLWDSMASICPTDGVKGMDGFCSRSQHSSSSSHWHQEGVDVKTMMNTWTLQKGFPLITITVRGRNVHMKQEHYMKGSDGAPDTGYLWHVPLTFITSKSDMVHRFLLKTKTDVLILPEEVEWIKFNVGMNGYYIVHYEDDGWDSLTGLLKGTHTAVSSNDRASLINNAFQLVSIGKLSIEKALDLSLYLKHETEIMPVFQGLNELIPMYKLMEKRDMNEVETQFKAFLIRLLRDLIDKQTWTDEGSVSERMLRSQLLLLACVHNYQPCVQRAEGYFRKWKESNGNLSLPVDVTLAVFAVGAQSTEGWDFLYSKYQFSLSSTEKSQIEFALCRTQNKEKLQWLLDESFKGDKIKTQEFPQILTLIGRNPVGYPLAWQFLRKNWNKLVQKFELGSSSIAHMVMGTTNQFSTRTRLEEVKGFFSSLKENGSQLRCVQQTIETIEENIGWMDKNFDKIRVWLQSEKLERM
CAL PDZ FP-2 = blocks peptide binding to the human CAL PDZ domain; purified CAL PDZ, TMR-peptide fluorescence polarization, 1 h; inhibition, % at 24.9 µM; hit rate 0.92% among 300,000;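 active means mean inhibition of at least 30% with at least half of replicates also reaching 30%; inconclusive means no clear call, values can overlap the other calls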;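 further: 0% = DMSO neutral control and 100% = excess unlabeled competitor peptide PRC23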
The depositor's hits bear a star; ? = inconclusive; · = no result given.

SMILES	S100A4 inh HTS	CAL PDZ FP-1	DENV2 CPE	SIRT5 inh	ERAP1 inh	CAL PDZ FP-2
C[C@H]1CN([C@@H](C)CO)C(=O)Cc2cc(NC(=O)CCN3CCOCC3)ccc2O[C@@H]1CN(C)CC1CCCCC1	2.2	·	5.8	·	0.2	·
C[C@H](CO)N1C[C@H](C)[C@H](CN(C)Cc2ccc(C(=O)Nc3ccccc3N)cc2)Oc2c(NC(=O)C3CC3)cccc2C1=O	0.5	·	3.8	8.5	0.0	·
CCCNC(=O)N(C)C[C@H]1Oc2cc(C#Cc3ccccn3)ccc2S(=O)(=O)N([C@@H](C)CO)C[C@H]1C	5.9	·	5.9	-3.1	0.7	·
O=S(=O)(c1cccc(NC(=S)N2CCN(c3cccc(Cl)c3)CC2)c1)C(F)F	-0.8	-2.4	4.2	-2.1	6.9	-3.4
COc1ccc2c3c(n(C)c2c1)[C@H](CO)N(C(=O)C1CCCC1)CC31CN(Cc2cccc(F)c2)C1	8.3	·	15.3	·	-0.4	·
O=C(C[C@H]1C[C@H]2c3cc(NC(=O)Cc4ccncc4)ccc3O[C@H]2[C@@H](CO)O1)NCCN1CCCCC1	-4.7	·	-6.2	1.1	0.4	·
COc1ccc(COC[C@@]23Oc4ccccc4[C@@H](NC(=O)N2C)[C@H]3CO)cc1	3.9	·	5.9	-1.9	0.9	·
CCC(=O)N1[C@@H](C#N)[C@H](c2ccccc2-c2ccccc2)[C@@H]1CO	0.1	·	46.8*	0.4	3.4	·
O=[N+]([O-])c1ccc(COc2ccccc2CN2CCCC2)cc1	-1.3	-0.8	1.9	-0.9	·	19.1
COc1ccc(CN(C)C[C@H]2OCCCC[C@H](C)Oc3ccc(NS(=O)(=O)c4ccc(F)cc4)cc3C(=O)N([C@H](C)CO)C[C@H]2C)cc1	-6.5	·	33.1*	7.7	-0.1	·
COc1cccc(-c2ccc(CC[C@H]3O[C@H]4CC[C@H](CO)O[C@H]4C[C@@H]3NC(=O)c3cnccn3)cc2)c1	-61.5	·	?	-1.3	2.5	·
C[C@H]1CCCCO[C@H](CN(C)C)[C@@H](C)CN([C@@H](C)CO)C(=O)c2cc(NC(=O)Nc3cccc4ccccc34)ccc2O1	19.4	·	?	5.3	2.3	·
CO[C@@H]1CN(C)C(=O)c2ccc(NS(=O)(=O)c3cccc(C)c3)cc2OC[C@H](C)NC[C@@H]1C	-5.1	·	9.1	-2.4	0.2	·
CC(C)NC(=O)NCC[C@H]1CC[C@@H](NS(=O)(=O)c2ccc(-c3ccccc3)cc2)[C@H](CO)O1	17.4	·	-3.0	31.0*	-1.2	·
O=S(=O)(c1ccc2c(c1)CCCN2)N1CCCC1	-4.5	-0.4	-7.4	1.7	-0.1	58.3*
O=C(c1ccc(N2C(=O)CCC2=O)cc1)N1CCCSC1=Nc1ccccc1	84.1*	·	15.0	·	-7.0	·
CCNC(=O)C[C@H]1CC[C@H]2[C@@H](COc3ccc(NC(=O)c4ccc(F)c(F)c4)cc3C(=O)N2C)O1	-5.7	·	-8.6	-2.9	-2.5	·
CN(C)CCNc1ccc(CO)c2sc3ccc(O)cc3c(=O)c12	7.7	-0.1	7.8	·	9.4	-3.1
C[C@H](NC(=O)C[C@@H]1C[C@@H]2c3cc(NC(=O)NC4CCCC4)ccc3O[C@@H]2[C@H](CO)O1)c1ccccc1	1.1	·	-9.8	-1.3	-5.7	·
COCC(=O)N[C@@H]1C=C[C@@H](CC(=O)NCc2ccc(Cl)cc2)O[C@H]1CO	2.6	·	0.6	0.2	1.5	·
C[C@H](CO)N1C[C@H](C)[C@H](CN(C)Cc2ccccc2)OCCCC[C@H](C)Oc2ccc(NC(=O)NC3CCCCC3)cc2C1=O	-16.8	·	29.2*	7.0	-0.5	·
COc1cccc(-c2ccc3c(c2)[C@H]2[C@H](CCN2C(=O)C2CCOCC2)[C@@H](CO)N3)c1	-4.8	·	-3.4	0.3	-1.7	·
O=C(O)c1ccc(Nc2nc(-c3ccccc3)nc3ccccc23)cc1	5.1	·	2.2	39.2*	-2.6	-5.8

Assay outcomes as filed in PubChem.
